# GASC-1 inh = inhibitors of human GASC-1 (JMJD2C) demethylase | Q9H3R0 | GST-JMJD2C(1-420) H3K9me3 demethylation, DELFIA europium | inhibition, % at 2.35 µM | 0.069% of 330,000 active;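 active = more than half of a compound's replicate wells show inhibition beyond 50%, single wells judged on their own value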;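 note: signal counts dimethyl H3K9 product captured on neutravidin plate; 0% = median of DMSO wells and 100% = 0.3 times that DMSO median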
# procasp7 counter = activates human procaspase-7, counter-screen for procaspase-3 activators; P55210; recombinant procaspase-7, Ac-DEVD-pNA absorbance 405 nm; D23A/D198A/D206A triple mutant, cannot self-cleave; scale: DMSO 0, 5 µM enzyme 100; activation, % at 8.5 µM; 0.093% of 330,000 active;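 active = percent activation above the screen-wide mean plus 3 SD, cut at about 25% in these data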
# Target sequence (P55210 whole entry D23A/D198A/D206A): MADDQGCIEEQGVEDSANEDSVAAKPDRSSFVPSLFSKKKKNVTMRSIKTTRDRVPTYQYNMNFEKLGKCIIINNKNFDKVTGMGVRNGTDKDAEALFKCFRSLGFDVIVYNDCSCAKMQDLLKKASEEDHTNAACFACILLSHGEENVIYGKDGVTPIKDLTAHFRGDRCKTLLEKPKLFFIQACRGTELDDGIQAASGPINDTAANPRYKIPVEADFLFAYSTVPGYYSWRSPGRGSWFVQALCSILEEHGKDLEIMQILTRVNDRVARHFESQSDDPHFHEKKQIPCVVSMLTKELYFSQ
#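 Assay system: Uncleavable procaspase-7 mutant enzyme | Input: 2 µM procaspase-7 mutant as dispensed | Timing: 1 h compound preincubation, 2 h substrate cleavage, 25 °C | Repeats: One well per compound | Control set: DMSO wells as 0%, DMSO with 5 µM added PC-7 as 100% | Technique: Epi-absorbance of released pNA at 405 nm, two timepoints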
# Lipid droplet = hepatic lipid droplet formation modulation | AML12 mouse hepatocytes, oleate lipid droplets, BODIPY imaging | inhibition, % at 6.5 µM | 0.4% of 240,000 active;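 active = lipid droplet intensity inhibited by at least 50%, with more than 500 cells counted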
#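 Material – AML12 mouse liver cells · Also added – oleate loading, 100 µM · Compound dosing – 6.5 µM single-point dosing · Times – overnight treatment with compound plus oleate · Measured by – fluorescence imaging, 20x objective, two fields per well · Read-out – percent inhibition of filter-corrected integrated lipid droplet intensity per well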
# VLA-4 inh = inhibition in a human VLA-4 binding assay | 0.2% of 330,000 active | inhibition, % (about 7 µM as worked out from the volumes in the protocol) | P13612 | VLA-4 expressing cells, ligand binding flow cytometry | AID 2557; in the data active = inhibition above about 50%
# procasp3 activ = activates human procaspase-3 | P42574 | activation, % at 8.5 µM | 0.11% of 330,000 active | recombinant procaspase-3 D3A, Ac-DEVD-pNA absorbance 405 nm | AID 463141;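 active = activation above the mean of all tested compounds plus 3 SD, cut at about 21% in these data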;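 note: 0% = DMSO alone and 100% = DMSO wells spiked with extra 5 µM PC-3 D3A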
# Target sequence (P42574 whole entry D9A/D28A/D175A): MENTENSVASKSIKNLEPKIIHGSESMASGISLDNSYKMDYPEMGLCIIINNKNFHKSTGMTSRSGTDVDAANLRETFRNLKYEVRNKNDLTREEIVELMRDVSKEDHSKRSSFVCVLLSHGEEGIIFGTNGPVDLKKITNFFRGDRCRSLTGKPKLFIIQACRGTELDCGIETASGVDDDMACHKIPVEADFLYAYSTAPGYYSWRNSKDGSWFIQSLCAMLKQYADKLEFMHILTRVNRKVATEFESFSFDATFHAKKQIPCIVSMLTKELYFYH
#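 Compound: 8.5 µM single point, 0.8% DMSO / Material: Autoprocessing-dead procaspase-3 D3A mutant enzyme / Timing: 1 h preincubation plus 2 h reaction at 25 °C / Medium: Zinc-free HEPES/NaCl buffer with 0.01% Triton X-100 at pH 7.4 / Technique: 405 nm absorbance of p-nitroaniline, reads at 0 and 120 min / Repeats: one well per compound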
# GRK2 inh = inhibitors of human GRK2 displacing RNA aptamer; 0.59% of 330,000 active; AID 488847; inhibition of aptamer binding, % at 10 µM; bead flow cytometry, FAM-aptamer displacement from GRK2; P25098;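 active = inhibition of aptamer binding above 40%, roughly 3 SD of noise, on plates passing a quality check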;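 note: median bead fluorescence of bound FAM aptamer so fluorescent compounds give negative values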
# PC3 dual counter = activates human procaspase-3, dual activator counter-screen. shares compounds with procasp7 counter. recombinant PC-3 D3A, Ac-DEVD-pNA absorbance 405 nm; aspartates 9, 28, 175 changed to alanine; 100% = enzyme control. activation, % at 8.5 µM. 290 tested, under 10 active. AID 493114;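 active = mean percent activation across triplicates above a set limit taken from the earlier primary procaspase-3 screen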;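 note: 0% = DMSO wells and 100% = DMSO wells with 5 µM added PC-3 D3A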
# PC7 dual conf = confirmation of dual procaspase activators: human procaspase-7 activation; shares compounds with procasp7 counter; recombinant procaspase-7, Ac-DEVD-pNA absorbance 405 nm; D23A/D198A/D206A mutant that cannot self-cleave; activation, % at 8.5 µM; 290 tested, under 10 active; AID 493115;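 active = mean activation above a set limit carried over from the earlier primary screen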;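 note: 0% = DMSO only and 100% = DMSO with added 5 µM PC-7 enzyme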
# GRK2 inh confirm = confirmation of human GRK2 inhibitors displacing RNA aptamer; shares compounds with GRK2 inh; bead-bound GRK2, FAM-aptamer displacement, flow cytometry; aptamer displacement, % at 10 µM; 4% of 2,000 active; AID 504451;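 active = aptamer displacement above 40%, near three times the noise of non-fluorescent compounds, on plates passing quality checks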;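 note: negative values mostly reflect intrinsic compound fluorescence rather than true enhancement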
# FAM quench CP1 = counter-screen for GRK2 aptamer inhibitors: fluorescent aptamer quenchers; AID 504580; 2,000 tested, under 10 active; Carboxyfluorescein RNA aptamer on beads, flow cytometry quenching; stronger effect = lower value; shares compounds with GRK2 inh; fluorescence response (% of DMSO), % at 10 µM;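 active = compounds that quench the bead-bound fluorescent RNA probe, cutting fluorescence to under half of the solvent control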;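 note: counterscreen run without GRK2 so only probe quenching by compound is measured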
# * = called active by the depositor; nt = no result given. The list is not random: actives were taken first. Their share in the collection is about 1.3%.
SMILES,GASC-1 inh,procasp7 counter,Lipid droplet,VLA-4 inh,procasp3 activ,GRK2 inh,PC3 dual counter,PC7 dual conf,others
CCOC(=O)N1CCN(C(=O)c2nn(C)c3c2CSc2ccccc2-3)CC1,3.0,10.2,-13.8,-2.1,5.6,3.0,nt,nt,
CC1(c2ccc3ccccc3c2)NC(=O)N(CC(=O)N2CCN(c3ccccc3O)CC2)C1=O (stereo unspecified),-25.4,0.0,-28.3,9.0,10.6,3.0,nt,nt,GRK2 inh confirm=3.5;FAM quench CP1=105.1
COc1ccc(C2CC(c3ccccc3)=NN2c2ccc(S(N)(=O)=O)cc2)cc1OC (stereo unspecified),-1.4,25.8*,11.6,-5.0,9.6,0.0,-28.8,-35.7,
COc1ccccc1NC(=O)COC(=O)c1c[nH]c(=O)[nH]c1=O,-11.9,-3.9,0.9,-5.5,-4.4,0.0,nt,nt,
CN1CC[C@]2(CCN3CCc4c(oc5ccccc45)[C@@H]3C2)N(C)C1=O,nt,4.3,nt,35.1,4.5,2.0,nt,nt,
CCOC(=O)C1=C(O)/C(=C\c2cc(C)n(-c3ccccc3F)c2C)N=C1C,4.2,7.7,-21.9,7.1,1.4,5.0,nt,nt,
COc1ccc(-c2cc3nc(-c4ccccc4)cc(N4CCCC(O)C4)n3n2)cc1 (stereo unspecified),2.1,58.4*,-9.7,3.2,28.9*,5.0,-1.6,-5.1,
CCC(C)NC(=O)CSc1ccc(NC(C)=O)cc1 (stereo unspecified),3.2,39.1*,9.4,-26.3,-3.7,1.0,1.8,6.9,
Cc1cccc(C)c1OCc1cc(C(=O)NCc2cn(C)nc2C)no1,-2.2,-3.5,32.4,17.0,0.0,0.0,nt,nt,
CCN(CC)c1ccc(-c2c(C#N)c(N)nc(OC)c2C#N)cc1,-1.4,27.0*,-1.3,-20.3,60.0*,2.0,-27.2,-34.8,
COc1ccc(CNC(=O)C(c2ccc(C)o2)N(C(=O)c2snc(C(N)=O)c2N)c2ccccc2OC)cc1 (stereo unspecified),0.1,26.3*,-14.0,9.9,-104.6,0.0,-25.1,-24.0,
Cc1ccc(Oc2nc3c(C)cccn3c(=O)c2/C=C(\C#N)C(N)=O)cc1,-11.7,45.6*,-2.9,3.9,22.2*,0.0,-8.6,-12.0,
CCCn1nnnc1SCC(=O)NCc1ccc(OC)cc1,31.2,9.8,-12.0,-4.1,8.0,1.0,nt,nt,
NS(=O)(=O)c1ccc(N2N=C(c3ccccc3)CC2c2cccc(F)c2)cc1 (stereo unspecified),-5.7,67.4*,-6.9,14.2,39.5*,0.0,-30.1,-36.6,
O=C(Nc1cc(C(=O)N2CCOCC2)cc(C(=O)N2CCOCC2)c1)c1cc(F)c(F)cc1Cl,-1.8,2.6,-0.2,-8.9,2.0,27.0,nt,nt,GRK2 inh confirm=-2.2;FAM quench CP1=102.9
CCN1C(=O)N/C(=C/c2ccc(Sc3ccc(C)cc3)o2)C1=O,1.4,70.5*,nt,11.9,37.8*,2.0,-26.1,-25.6,
Cc1ccc(Cl)cc1C1=CC(=O)C[C@H](c2ccc(F)cc2)C1,-0.5,26.9*,nt,0.0,2.6,64.0*,-0.3,-0.1,GRK2 inh confirm=3.1;FAM quench CP1=110.2
O=C(COC(=O)c1cc(Cl)cc(Cl)c1)NCc1ccco1,-0.9,-6.8,nt,3.6,-13.5,0.0,nt,nt,
Cc1ccc(S(=O)(=O)CCC(=O)OCc2cc(C)ccc2C)cc1,-3.1,4.3,nt,7.6,2.1,4.0,nt,nt,
O=C(NCCCN1CCOCC1)c1ccc(/C=C2\Oc3ccccc3N(Cc3ccccc3F)C2=O)cc1,2.1,49.6*,-3.4,7.9,22.3*,0.0,-29.3,-35.7,
COC(=O)c1cc(=O)n2c(sc3ccccc32)c1C#N,-4.5,26.2*,-1.0,-9.8,19.2,1.0,-28.7,-35.4,
COc1ccc(-n2nc(C(=O)NCC(=O)NC3CCCCCC3)c3ccccc3c2=O)cc1OC,-16.6,-1.2,2.6,-3.0,8.9,2.0,nt,nt,
Cn1c2c(c(=O)n(C)c1=O)C(c1ccccc1Cl)CC(=O)N2 (stereo unspecified),-0.8,-0.2,nt,26.7,5.0,3.0,nt,nt,
C=C[C@@]1(C)CCC(/C(C)=C/C=C/C(C)(C)O)C[C@@H]1C(=C)C (stereo partly specified),7.8,-2.2,nt,14.0,-0.6,4.0,nt,nt,
CN(C)c1nc(-c2cccs2)cc(C(F)(F)F)c1C#N,-12.3,39.0*,-5.1,3.4,-7.2,0.0,-31.5,-35.8,
SMILES,GASC-1 inh,procasp7 counter,Lipid droplet,VLA-4 inh,procasp3 activ,GRK2 inh,PC3 dual counter,PC7 dual conf,others
COc1ccc(C(=O)Oc2cccnc2)cc1,-13.4,5.0,-2.3,-3.9,-11.7,4.0,nt,nt,
O=C(CCC(=O)N(CC(=O)NC1CCCC1)Cc1ccccc1)Nc1nccs1,5.7,101.3*,4.0,-1.9,1.7,3.0,1.6,0.6,
CC1CCN(S(=O)(=O)N2CCCC(C(=O)NCc3ccccc3Cl)C2)CC1 (stereo unspecified),-23.0,12.5,20.1,5.1,1.5,1.0,nt,nt,
O=C(Nc1ccsc1C(=O)O)c1ccccc1Cl,16.3,6.3,20.6,-10.6,0.4,13.0,nt,nt,
CCOC(=O)c1ccc2nc(Nc3nc4ccc(F)cc4s3)sc2c1,-18.4,30.6*,-5.2,4.4,20.4,6.0,-27.2,-35.4,
NC(=O)c1nsc(C(=O)N(c2ccccc2)C(C(=O)NCc2ccc(F)cc2)c2ccc(O)cc2)c1N (stereo unspecified),-55.5,157.3*,0.9,-20.5,-76.4,4.0,-29.8,-35.9,
CCn1cc(C(=O)NN)c(=O)c2cc(F)c(N3CCOCC3)cc21,-23.4,17.5,-22.1,-5.4,0.6,1.0,nt,nt,
CCN(CC(=O)Nc1c(F)cccc1F)C(=O)c1ccc2ccccc2n1,2.2,2.3,nt,1.8,-2.5,0.0,nt,nt,
COc1ccc(-c2cc3nc(-c4ccccc4)cc(N4CCC(O)CC4)n3n2)cc1,7.4,32.4*,-35.0,6.2,-2.4,0.0,-0.8,-5.5,
O=C(CCCNC(=O)c1ccc(Cl)cc1)Nc1ncccc1O,7.0,0.5,-5.8,7.8,2.9,0.0,nt,nt,

# Bioassay records as filed in PubChem BioAssay.
